{"source": "ChEMBL document CHEMBL1121975", "about": "“Effect of N,N'-diethyl-1,2-bis(2,6-dichloro-4-hydroxyphenyl)ethylenediamines on the 7,12-dimethylbenz[a]anthracene-induced mammary carcinoma of the rat” (1982)", "key": {"Rattus norvegicus [1]": {"organism": "Rattus norvegicus", "test": "(§1) Partial remission of DMBA-induced mammary carcinoma in rats", "format": "functional", "outline": "(§2)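 Sprague-Dawley rats bearing DMBA-induced mammary tumours, randomized in groups of 10 between days 35 and 70 after induction. Dosing was sc in olive oil at 2 or 6 mg/kg: a single dose daily Monday–Thursday and a double dose Friday, for 4 weeks. Tumour number was taken at test start. Complete remission = not palpable; partial = ≤50% of initial size; static = 51-150% of initial size.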"}, "Rattus norvegicus [2]": {"test_system": "Rattus norvegicus", "test": "Progression of DMBA-induced mammary carcinoma in rats at 2 mg/kg dose", "format": "functional", "outline": "as §2"}, "Rattus norvegicus [3]": {"test_system": "Rattus norvegicus", "test": "Complete remission of DMBA-induced mammary carcinoma in rats at 2 mg/kg dose", "format": "functional", "outline": "as §2"}, "Rattus norvegicus [4]": {"organism": "Rattus norvegicus", "test": "(§3) Increased total tumor area (>150%) in DMBA-induced mammary carcinoma in rats", "format": "functional", "outline": "as §2"}, "Rattus norvegicus [5]": {"test_system": "Rattus norvegicus", "test": "Progression of DMBA-induced mammary carcinoma in rats at 6 mg/kg dose", "format": "functional", "outline": "as §2"}, "Rattus norvegicus [6]": {"test_system": "Rattus norvegicus", "test": "Change in body weight in rats after 7 days at 2 mg/kg dose", "format": "functional"}, "Rattus norvegicus [7]": {"test_system": "Rattus norvegicus", "test": "Change in body weight in rats after 7 days at 6 mg/kg dose", "format": "functional"}, "Rattus norvegicus [8]": {"organism": "Rattus norvegicus", "test": "(§4) Unchanged total tumor area (51-150%) in DMBA-induced mammary carcinoma in rats", "format": "functional", "outline": "as §2"}, "Rattus norvegicus [9]": {"organism": "Rattus norvegicus", "test": "as §4", "format": "functional", "outline": "as §2", "remark": "listed apart in the source"}, "Rattus norvegicus [10]": {"test_system": "Rattus norvegicus", "test": "Complete remission of DMBA-induced mammary carcinoma in rats at 6 mg/kg dose", "format": "functional", "outline": "as §2"}, "Rattus norvegicus [11]": {"organism": "Rattus norvegicus", "test": "as §1", "format": "functional", "outline": "as §2", "remark": "listed apart in the source"}, "Rattus norvegicus [12]": {"test_system": "Rattus norvegicus", "test": "Tumour number in DMBA-induced mammary carcinoma in rats at 2 mg/kg dose", "format": "functional", "outline": "as §2"}, "Rattus norvegicus [13]": {"test_system": "Rattus norvegicus", "test": "Tumour number in DMBA-induced mammary carcinoma in rats at 6 mg/kg dose", "format": "functional", "outline": "as §2"}, "Rattus norvegicus [14]": {"organism": "Rattus norvegicus", "test": "as §3", "format": "functional", "outline": "as §2", "remark": "listed apart in the source"}, "[15]": {"target": "Estrogen receptor (Bos taurus) (UniProt Q9XSB5+P49884)", "test": "Displacement of [3H]- estradiol from calf uterine estrogen receptor", "format": "protein assay", "outline": "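Competitive binding with calf uterine cytosol as the estrogen receptor source, [3H]estradiol as tracer, and dextran-charcoal separation. RBA = (molar concentration of E2 / molar concentration of inhibitor needed to reduce bound [3H]E2 by 50%) × 100, with 17β-estradiol = 100.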"}, "Rattus norvegicus [16]": {"organism": "Rattus norvegicus", "test": "as §3", "format": "functional", "outline": "as §2", "remark": "listed apart in the source"}}, "data": [{"smiles": "CCNC(c1c(Cl)cc(O)cc1Cl)C(NCC)c1c(Cl)cc(O)cc1Cl", "note": "(racemic) [listing 1 of 2 here]", "values": [{"measurement": "Partial remission", "setting": "Rattus norvegicus [1]", "value": 11, "unit": "%"}, {"measurement": "New tumors", "setting": "Rattus norvegicus [2]", "value": 18}, {"measurement": "Complete remission", "setting": "Rattus norvegicus [3]", "value": 14, "unit": "%"}, {"measurement": "Progressed tumors", "setting": "Rattus norvegicus [4]", "value": 54, "unit": "%"}, {"measurement": "New tumors", "setting": "Rattus norvegicus [5]", "value": 15}, {"measurement": "Change of body weight", "setting": "Rattus norvegicus [6]", "value": 0, "unit": "%"}, {"measurement": "Change of tumor area", "setting": "Rattus norvegicus [6]", "value": 282, "unit": "%"}, {"measurement": "Change of body weight", "setting": "Rattus norvegicus [7]", "value": -2, "unit": "%"}, {"measurement": "Change of tumor area", "setting": "Rattus norvegicus [7]", "value": -24, "unit": "%"}, {"measurement": "Static tumors", "setting": "Rattus norvegicus [8]", "value": 21, "unit": "%"}, {"measurement": "Static tumors", "setting": "Rattus norvegicus [9]", "value": 23, "unit": "%"}, {"measurement": "Complete remission", "setting": "Rattus norvegicus [10]", "value": 35, "unit": "%"}, {"measurement": "Partial remission", "setting": "Rattus norvegicus [11]", "value": 26, "unit": "%"}, {"measurement": "No. of tumors", "setting": "Rattus norvegicus [12]", "value": 34}, {"measurement": "No. of tumors", "setting": "Rattus norvegicus [13]", "value": 28}, {"measurement": "Progressed tumors", "setting": "Rattus norvegicus [14]", "value": 16, "unit": "%"}]}, {"smiles": "CNC(c1c(Cl)cc(O)cc1Cl)C(NC)c1c(Cl)cc(O)cc1Cl", "note": "(racemic)", "values": [{"measurement": "relative binding affinity (RBA)", "setting": "[15]", "value": 1.3}]}, {"smiles": "CCCNC(c1c(Cl)cc(O)cc1Cl)C(NCCC)c1c(Cl)cc(O)cc1Cl", "note": "(stereo in doubt)", "values": [{"measurement": "relative binding affinity (RBA)", "setting": "[15]", "value": 8.2}]}, {"smiles": "CCNC(c1c(Cl)cc(O)cc1Cl)C(NCC)c1c(Cl)cc(O)cc1Cl", "note": "(stereo in doubt) [listing 1 of 2 here]", "values": [{"measurement": "relative binding affinity (RBA)", "setting": "[15]", "value": 8.6}]}, {"smiles": "CCNC(c1c(Cl)cc(O)cc1Cl)C(NCC)c1c(Cl)cc(O)cc1Cl", "note": "(racemic) [listing 2 of 2 here]", "values": [{"measurement": "relative binding affinity (RBA)", "setting": "[15]", "value": 2.1}]}, {"smiles": "CCNC(c1c(Cl)cc(O)cc1Cl)C(NCC)c1c(Cl)cc(O)cc1Cl", "note": "(stereo in doubt) [listing 2 of 2 here]", "values": [{"measurement": "Partial remission", "setting": "Rattus norvegicus [1]", "value": 14, "unit": "%"}, {"measurement": "New tumors", "setting": "Rattus norvegicus [2]", "value": 7}, {"measurement": "Complete remission", "setting": "Rattus norvegicus [3]", "value": 50, "unit": "%"}, {"measurement": "New tumors", "setting": "Rattus norvegicus [5]", "value": 6}, {"measurement": "Change of body weight", "setting": "Rattus norvegicus [6]", "value": -6, "unit": "%"}, {"measurement": "Change of tumor area", "setting": "Rattus norvegicus [6]", "value": 29, "unit": "%"}, {"measurement": "Change of body weight", "setting": "Rattus norvegicus [7]", "value": -4, "unit": "%"}, {"measurement": "Change of tumor area", "setting": "Rattus norvegicus [7]", "value": -74, "unit": "%"}, {"measurement": "Static tumors", "setting": "Rattus norvegicus [8]", "value": 10, "unit": "%"}, {"measurement": "Static tumors", "setting": "Rattus norvegicus [9]", "value": 16, "unit": "%"}, {"measurement": "Complete remission", "setting": "Rattus norvegicus [10]", "value": 28, "unit": "%"}, {"measurement": "Partial remission", "setting": "Rattus norvegicus [11]", "value": 53, "unit": "%"}, {"measurement": "No. of tumors", "setting": "Rattus norvegicus [12]", "value": 35}, {"measurement": "Progressed tumors", "setting": "Rattus norvegicus [16]", "value": 26, "unit": "%"}, {"measurement": "No. of tumors", "setting": "Rattus norvegicus [13]", "value": 26}, {"measurement": "Progressed tumors", "setting": "Rattus norvegicus [14]", "value": 3, "unit": "%"}]}, {"smiles": "CCCNC(c1c(Cl)cc(O)cc1Cl)C(NCCC)c1c(Cl)cc(O)cc1Cl", "note": "(racemic)", "values": [{"measurement": "relative binding affinity (RBA)", "setting": "[15]", "value": 1}]}, {"smiles": "CNC(c1c(Cl)cc(O)cc1Cl)C(NC)c1c(Cl)cc(O)cc1Cl", "note": "(stereo in doubt)", "values": [{"measurement": "relative binding affinity (RBA)", "setting": "[15]", "value": 2.3}]}]}
